Test results from ChEMBL document CHEMBL5338733, “Heterobifunctional Ligase Recruiters Enable pan-Degradation of Inhibitor of Apoptosis Proteins” (J Med Chem, 2023).
Calls of active or inactive are those of the source. The calls are words filed in the database; no cut-off is given here.

Key:
Assay type in all cases: cell-based
[1] = biological target: T1, Protein cereblon/E3 ubiquitin-protein ligase XIAP (Homo sapiens) (UniProt P98170+Q96SW2); test: PROTAC activity at CRBN/IAP in human MM1.S cells assessed as induction of XIAP degradation at 0.1 uM by western blot analysis; conditions: time 3-96 hrs, TDE = time-dependent effect
T1 sequence (P98170 whole entry, looked up): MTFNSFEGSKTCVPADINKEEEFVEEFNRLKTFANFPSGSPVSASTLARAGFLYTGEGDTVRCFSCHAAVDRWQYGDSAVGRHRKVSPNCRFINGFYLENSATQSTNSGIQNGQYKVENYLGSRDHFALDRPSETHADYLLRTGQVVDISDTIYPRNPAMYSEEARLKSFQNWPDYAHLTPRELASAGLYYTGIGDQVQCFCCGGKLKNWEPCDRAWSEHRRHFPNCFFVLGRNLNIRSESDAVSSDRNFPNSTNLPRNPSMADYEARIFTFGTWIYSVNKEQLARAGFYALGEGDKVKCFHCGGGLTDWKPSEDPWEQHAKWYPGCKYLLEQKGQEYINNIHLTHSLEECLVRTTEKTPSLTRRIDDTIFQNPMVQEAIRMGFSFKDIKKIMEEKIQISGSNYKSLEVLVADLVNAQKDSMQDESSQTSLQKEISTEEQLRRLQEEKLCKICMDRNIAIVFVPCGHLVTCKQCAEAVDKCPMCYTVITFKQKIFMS
T1 sequence (Q96SW2 whole entry, looked up): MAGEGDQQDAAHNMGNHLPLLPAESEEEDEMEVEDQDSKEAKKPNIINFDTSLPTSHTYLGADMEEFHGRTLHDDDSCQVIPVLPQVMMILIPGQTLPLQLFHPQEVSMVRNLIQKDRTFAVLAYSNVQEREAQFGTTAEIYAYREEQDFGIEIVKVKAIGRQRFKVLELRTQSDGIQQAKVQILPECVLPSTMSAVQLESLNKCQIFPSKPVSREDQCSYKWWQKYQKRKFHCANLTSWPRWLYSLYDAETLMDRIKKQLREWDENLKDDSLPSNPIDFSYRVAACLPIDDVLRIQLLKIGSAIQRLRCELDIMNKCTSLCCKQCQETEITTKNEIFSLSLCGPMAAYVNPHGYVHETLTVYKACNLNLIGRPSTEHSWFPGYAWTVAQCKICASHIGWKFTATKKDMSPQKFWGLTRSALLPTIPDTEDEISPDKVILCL

[2] = biological target: T1, Protein cereblon/E3 ubiquitin-protein ligase XIAP (Homo sapiens); test: PROTAC activity at CRBN/IAP in human MM1.S cells assessed as induction of XIAP degradation pretreated for 1 hr with proteasome inhibitor, MG132 followed by incubation with drug for 3 hrs by western blot analysis
[3] = biological target: T2, Protein cereblon/Baculoviral IAP repeat-containing protein 3 (Homo sapiens) (UniProt Q13489+Q96SW2); test: PROTAC activity at CRBN/IAP in human MM1.S cells assessed as induction of cIAP2 degradation pretreated for 1 hr with proteasome inhibitor, MG132 followed by incubation with drug for 3 hrs by western blot analysis
T2 sequence (Q13489 whole entry, looked up): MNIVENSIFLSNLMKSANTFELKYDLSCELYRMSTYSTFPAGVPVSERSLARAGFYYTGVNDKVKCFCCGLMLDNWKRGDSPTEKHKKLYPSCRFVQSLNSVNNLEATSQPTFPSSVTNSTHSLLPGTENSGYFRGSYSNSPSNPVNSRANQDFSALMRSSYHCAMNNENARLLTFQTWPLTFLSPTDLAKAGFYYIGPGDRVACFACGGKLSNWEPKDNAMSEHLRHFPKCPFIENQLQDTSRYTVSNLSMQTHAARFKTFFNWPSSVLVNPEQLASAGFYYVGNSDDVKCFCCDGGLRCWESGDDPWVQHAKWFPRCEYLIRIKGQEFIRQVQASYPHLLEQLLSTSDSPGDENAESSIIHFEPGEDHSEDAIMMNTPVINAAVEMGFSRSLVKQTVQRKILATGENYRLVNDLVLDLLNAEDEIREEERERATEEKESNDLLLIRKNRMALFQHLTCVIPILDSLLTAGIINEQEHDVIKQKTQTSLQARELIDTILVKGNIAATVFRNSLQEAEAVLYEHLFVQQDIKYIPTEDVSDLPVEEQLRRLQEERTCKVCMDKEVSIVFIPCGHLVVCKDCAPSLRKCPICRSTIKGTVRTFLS
T2 sequence (Q96SW2 whole entry, looked up): as the sequence (Q96SW2 whole entry, looked up) above

[4] = biological target: T3, Protein cereblon/Baculoviral IAP repeat-containing protein 2 (Homo sapiens) (UniProt Q13490+Q96SW2); test: PROTAC activity at CRBN/IAP in human MM1.S cells assessed as induction of cIAP1 degradation pretreated for 1 hr with proteasome inhibitor, MG132 followed by incubation with drug for 3 hrs by western blot analysis
T3 sequence (Q13490 whole entry, looked up): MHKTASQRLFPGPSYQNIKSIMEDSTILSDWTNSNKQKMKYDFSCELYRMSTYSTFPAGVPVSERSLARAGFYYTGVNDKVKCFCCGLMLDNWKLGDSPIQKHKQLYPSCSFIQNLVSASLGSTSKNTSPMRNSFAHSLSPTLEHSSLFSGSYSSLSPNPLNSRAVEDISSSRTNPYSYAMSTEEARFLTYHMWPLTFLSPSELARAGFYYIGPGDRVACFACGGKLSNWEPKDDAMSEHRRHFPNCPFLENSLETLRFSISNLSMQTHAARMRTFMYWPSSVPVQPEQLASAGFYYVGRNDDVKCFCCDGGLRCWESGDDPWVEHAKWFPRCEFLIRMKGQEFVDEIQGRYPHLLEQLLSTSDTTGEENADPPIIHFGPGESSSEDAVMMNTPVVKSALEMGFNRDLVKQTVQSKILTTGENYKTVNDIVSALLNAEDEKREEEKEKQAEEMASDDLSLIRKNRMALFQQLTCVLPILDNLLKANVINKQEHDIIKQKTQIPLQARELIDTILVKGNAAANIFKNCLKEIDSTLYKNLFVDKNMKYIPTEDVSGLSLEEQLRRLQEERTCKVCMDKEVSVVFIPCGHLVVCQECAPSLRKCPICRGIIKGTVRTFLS
T3 sequence (Q96SW2 whole entry, looked up): as the sequence (Q96SW2 whole entry, looked up) above

[5] = biological target: T3, Protein cereblon/Baculoviral IAP repeat-containing protein 2 (Homo sapiens); test: PROTAC activity at CRBN/IAP in human MM1.S cells assessed as induction of cIAP1 degradation incubated for 16 hrs by western blot analysis; conditions: dose 0.0001-1 µM
Method in brief: (§1)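 MM.1S cells treated 16 h at the stated concentration. Lysed, run on SDS-PAGE and transferred to PVDF. Probed with primary antibodies overnight at 4 °C, then HRP secondaries, with ECL detection. Band densitometry normalized to loading control and to DMSO-treated cells. Averages of at least three independent experiments.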

[6] = biological target: T1, Protein cereblon/E3 ubiquitin-protein ligase XIAP (Homo sapiens); test: PROTAC activity at CRBN/IAP in human MM1.S cells assessed as induction of XIAP degradation incubated for 16 hrs by western blot analysis; conditions: dose 0.0001-1 µM; method in brief: as §1
[7] = biological target: T2, Protein cereblon/Baculoviral IAP repeat-containing protein 3 (Homo sapiens); test: PROTAC activity at CRBN/IAP in human MM1.S cells assessed as induction of cIAP2 degradation incubated for 16 hrs by western blot analysis; conditions: dose 0.0001-1 µM; method in brief: as §1
[8] = biological target: T3, Protein cereblon/Baculoviral IAP repeat-containing protein 2 (Homo sapiens); test: PROTAC activity at CRBN/IAP in human MM1.S cells assessed as induction of cIAP1 degradation at 10 nM incubated for 16 hrs by western blot analysis; method in brief: as §1
[9] = biological target: T3, Protein cereblon/Baculoviral IAP repeat-containing protein 2 (Homo sapiens); test: PROTAC activity at CRBN/IAP in human MM1.S cells assessed as induction of cIAP1 degradation at 100 nM incubated for 3 hrs by diaPASEF-based analysis
Method in brief: (§2)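 MM.1S cells exposed to DMSO or 0.1 μM compound for 3 h, then washed with PBS and snap-frozen. Lysed in 8 M urea/EPPS pH 8.5 buffer. 50 μg protein reduced, alkylated, precipitated, then digested with LysC and trypsin. Analysed by diaPASEF on timsTOF Pro2. Missing values imputed from a Gaussian distribution; log2 fold change versus DMSO with limma statistics.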

[10] = biological target: T3, Protein cereblon/Baculoviral IAP repeat-containing protein 2 (Homo sapiens); test: PROTAC activity at CRBN/IAP in human MM1.S cells assessed as induction of cIAP1 degradation pretreated for 1 hr with ubiquitin-activating inhibitor, MLN7243 followed by incubation with drug for 3 hrs by western blot analysis
[11] = biological target: T2, Protein cereblon/Baculoviral IAP repeat-containing protein 3 (Homo sapiens); test: PROTAC activity at CRBN/IAP in human MM1.S cells assessed as induction of cIAP2 degradation at 0.1 uM by western blot analysis; conditions: time 3-96 hrs, TDE = time-dependent effect; method in brief: as §1
[12] = biological target: T2, Protein cereblon/Baculoviral IAP repeat-containing protein 3 (Homo sapiens); test: PROTAC activity at CRBN/IAP in human MM1.S cells assessed as induction of cIAP2 degradation pretreated for 1 hr with ubiquitin-activating inhibitor, MLN7243 followed by incubation with drug for 3 hrs by western blot analysis
[13] = biological target: T2, Protein cereblon/Baculoviral IAP repeat-containing protein 3 (Homo sapiens); test: PROTAC activity at CRBN/IAP in human MM1.S cells assessed as induction of cIAP2 degradation at 0.1 uM incubated for 3 hrs by western blot analysis
Method in brief: (§3)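 MM.1S cells treated with 0.1 μM compound for 3 h. Western blotting of lysates on PVDF with HRP/ECL detection.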

[14] = biological target: T1, Protein cereblon/E3 ubiquitin-protein ligase XIAP (Homo sapiens); test: PROTAC activity at CRBN/IAP in human MM1.S cells assessed as induction of XIAP degradation pretreated for 1 hr with ubiquitin-activating inhibitor, MLN7243 followed by incubation with drug for 3 hrs by western blot analysis
[15] = biological target: T1, Protein cereblon/E3 ubiquitin-protein ligase XIAP (Homo sapiens); test: PROTAC activity at CRBN/IAP in human MM1.S cells assessed as induction of XIAP degradation at 10 nM incubated for 16 hrs by western blot analysis
[16] = biological target: T3, Protein cereblon/Baculoviral IAP repeat-containing protein 2 (Homo sapiens); test: PROTAC activity at CRBN/IAP in human MM1.S cells assessed as induction of cIAP1 degradation at 0.1 uM by western blot analysis; conditions: time 3-96 hrs, TDE = time-dependent effect; method in brief: as §1
[17] = biological target: T3, Protein cereblon/Baculoviral IAP repeat-containing protein 2 (Homo sapiens); test: PROTAC activity at CRBN/IAP in human MM1.S cells assessed as induction of cIAP1 degradation at 0.1 uM incubated for 3 hrs by western blot analysis; method in brief: as §3
[18] = biological target: Protein cereblon/Zinc finger protein Aiolos (Homo sapiens) (UniProt Q96SW2+Q9UKT9); test: PROTAC activity at CRBN/IKZF3 in human MM1.S cells assessed as induction of IKZF3 degradation at 1 uM incubated for 16 hrs by western blot analysis; method in brief: as §1
Protein cereblon/Zinc finger protein Aiolos (Homo sapiens), sequence (Q96SW2 whole entry, looked up): as above
Protein cereblon/Zinc finger protein Aiolos (Homo sapiens), sequence (Q9UKT9 whole entry, looked up): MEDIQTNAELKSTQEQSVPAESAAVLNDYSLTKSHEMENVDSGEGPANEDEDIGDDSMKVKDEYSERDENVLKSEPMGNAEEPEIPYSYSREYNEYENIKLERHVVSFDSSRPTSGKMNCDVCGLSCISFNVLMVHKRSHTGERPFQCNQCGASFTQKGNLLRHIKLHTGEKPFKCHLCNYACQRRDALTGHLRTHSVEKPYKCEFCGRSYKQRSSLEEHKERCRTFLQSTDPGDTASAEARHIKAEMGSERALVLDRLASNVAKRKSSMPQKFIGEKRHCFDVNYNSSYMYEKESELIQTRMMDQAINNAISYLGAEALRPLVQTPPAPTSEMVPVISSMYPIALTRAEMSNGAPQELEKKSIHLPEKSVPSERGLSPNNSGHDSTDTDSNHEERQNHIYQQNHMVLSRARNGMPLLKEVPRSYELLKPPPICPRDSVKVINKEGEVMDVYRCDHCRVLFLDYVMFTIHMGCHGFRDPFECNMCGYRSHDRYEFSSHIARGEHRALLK

[19] = biological target: T1, Protein cereblon/E3 ubiquitin-protein ligase XIAP (Homo sapiens); test: PROTAC activity at CRBN/IAP in human MM1.S cells assessed as induction of XIAP degradation at 0.1 uM incubated for 3 hrs by diaPASEF-based proteomics analysis; method in brief: as §2
[20] = biological target: T1, Protein cereblon/E3 ubiquitin-protein ligase XIAP (Homo sapiens); test: PROTAC activity at CRBN/IAP in human MM1.S cells assessed as induction of XIAP degradation at 0.1 uM incubated for 3 hrs by western blot analysis; method in brief: as §3

Question: Which Activity [1] does the source give for `CN[C@@H](C)C(=O)N[C@H](C(=O)N1C[C@@H](Oc2cccc(OCCOCCCCCCOCCCCCCNc3cccc4c3C(=O)N(C3CCC(=O)NC3=O)C4=O)c2)C[C@H]1C(=O)N[C@@H]1CCCc2ccccc21)C1CCCCC1` (stereo not given in full) here?
Answer: Tde

Question: And the Activity [2]?
Answer: inactive

Question: And the Activity [3]?
Answer: inactive

Question: And the Activity [4]?
Answer: inactive

Question: And the Activity [5]?
Answer: Dose-Dependent Effect

Question: And the Activity [6]?
Answer: Dose-Dependent Effect

Question: What about the Activity [7] of the same compound?
Answer: Dose-Dependent Effect

Question: What about the Activity [8] of the same compound?
Answer: 100%

Question: What about the Activity [9] of the same compound?
Answer: Active

Question: And the Activity [10]?
Answer: inactive

Question: And the Activity [11]?
Answer: Tde

Question: And the Activity [12]?
Answer: inactive

Question: And the Activity [13]?
Answer: 100%

Question: What about the Activity [14] of the same compound?
Answer: inactive

Question: What about the Activity [15] of the same compound?
Answer: 100%

Question: What about the Activity [16] of the same compound?
Answer: Tde

Question: And the Activity [17]?
Answer: 100%

Question: What about the Activity [18] of the same compound?
Answer: Active

Question: What about the Activity [19] of the same compound?
Answer: Active

Question: And the Activity [20]?
Answer: 100%
